From publication PMC8038854 (Biochemical Journal, 2021) come the findings set out here.

One assay deals with Scrib PDZ1 Q808H (Homo sapiens, UniProt Q14160, Q808H). The experiment in a line: ITC of PBM peptides against Scrib PDZ1 Q808H. The class given is binding. Put shortly: (§1)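 Recombinant human Scribble PDZ domains (wild type or point mutant) were expressed in E. coli BL21(DE3) pLysS as GST or MBP fusions and purified. Synthetic 8-mer C-terminal PBM peptides, including a pan-PDZ positive-control peptide, were titrated into protein in 25 mM Hepes pH 7.5, 150 mM NaCl at 25°C. There were 20 injections spaced 180 s apart. KD came from a 1:1 model, with ±SD from at least three independent experiments.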
Chain of Scrib PDZ1 Q808H (Q14160 728-815 Q808H): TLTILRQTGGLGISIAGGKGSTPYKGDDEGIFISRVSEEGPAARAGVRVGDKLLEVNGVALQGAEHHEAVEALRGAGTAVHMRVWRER

In another assay the target is T1, Scrib PDZ3 R1044Q (Homo sapiens, UniProt Q14160, R1044Q).
T1 sequence (Q14160 1002-1094 R1044Q): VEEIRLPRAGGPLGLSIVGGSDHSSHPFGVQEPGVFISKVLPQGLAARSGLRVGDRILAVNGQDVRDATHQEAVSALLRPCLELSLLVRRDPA
In words: ITC of PBM peptides against Scrib PDZ3 R1044Q. The class given is binding. Put shortly:
as §1

The target in another assay is Scrib PDZ1 WT (728–815) (Homo sapiens, UniProt Q14160). The experiment in a line: Isothermal titration calorimetry. The class given is binding. Put shortly:
as §1

The target of another assay is T2, Scrib PDZ2 WT (860–950) (Homo sapiens, UniProt Q14160).
T2 sequence (Q14160 860-950): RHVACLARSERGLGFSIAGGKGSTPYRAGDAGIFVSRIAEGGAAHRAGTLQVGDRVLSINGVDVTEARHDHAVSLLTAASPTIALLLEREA
The experiment in a line: ITC of PBM peptides against Scrib PDZ2 WT. Format: binding. Put shortly: as §1

The target of assay [1] is T3, Scrib PDZ3 WT (1002–1094) (Homo sapiens, UniProt Q14160).
T3 sequence (Q14160 1002-1094): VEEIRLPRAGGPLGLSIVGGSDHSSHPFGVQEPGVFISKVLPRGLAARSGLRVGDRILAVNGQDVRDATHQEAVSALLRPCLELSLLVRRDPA
The experiment in a line: ITC of PBM peptides against Scrib PDZ3 WT. The class given is binding. Summed up:
as §1

In assay [2] the target is Scribble PDZ1 Q808H (human) (UniProt Q14160). In words: ITC.
Chain of Scribble PDZ1 Q808H (human) (Q14160 728-815 Q808H): as the sequence (Q14160 728-815 Q808H) above
In assay [3] the target is Scribble PDZ2 R896A (human) (UniProt Q14160). The experiment in a line: ITC.
In assay [4] the target is Scribble PDZ3 R1044Q (human) (UniProt Q14160). In words: ITC.
For assay [5], the target named is Scribble PDZ1 Q808H (human) (UniProt Q14160). The experiment in a line: ITC. This is another data set of the same source.
Assay [6] addresses Scribble PDZ1 H793A (human) (UniProt Q14160). The experiment in a line: ITC.
In another assay the target is Scribble PDZ1 Q808H (human, UniProt Q14160 728-815, Q808H). In words: ITC.
Chain of Scribble PDZ1 Q808H (Q14160 728-815 Q808H): as the sequence (Q14160 728-815 Q808H) above
The target in the next assay is T4, Scribble PDZ2 R896A (human, UniProt Q14160 860-950, R896A).
T4 sequence (looked up): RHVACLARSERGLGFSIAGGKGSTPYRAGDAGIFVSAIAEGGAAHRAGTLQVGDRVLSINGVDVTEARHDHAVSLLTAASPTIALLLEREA
In words: ITC.

The target in a further assay is Scribble PDZ1 H793A (human, UniProt Q14160 728-815, H793A). The experiment in a line: ITC.
Chain of Scribble PDZ1 H793A (Q14160 728-815 H793A): as the sequence (Q14160 728-815 Q808H) above, with H66A, H81Q counted along it
The target in the next assay is T5, Scribble PDZ3 R1044Q (human, UniProt Q14160 1002-1094, R1044Q).
T5 sequence (looked up): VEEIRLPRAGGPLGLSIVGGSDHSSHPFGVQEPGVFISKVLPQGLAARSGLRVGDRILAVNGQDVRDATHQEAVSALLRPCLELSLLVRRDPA
In words: ITC.

The target in a further assay is T6, Scribble PDZ3 P1043L (human, UniProt Q14160 1002-1094, P1043L).
T6 sequence (looked up): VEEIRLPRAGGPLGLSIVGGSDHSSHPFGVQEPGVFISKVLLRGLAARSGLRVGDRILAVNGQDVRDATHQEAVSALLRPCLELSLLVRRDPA
In words: ITC.

For the next assay, the target named is T7, Scribble PDZ2 H928A (human, UniProt Q14160 860-950, H928A).
T7 sequence (looked up): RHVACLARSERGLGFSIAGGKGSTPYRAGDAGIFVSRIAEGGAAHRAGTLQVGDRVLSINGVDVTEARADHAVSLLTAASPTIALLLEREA
The experiment in a line: ITC.

The next assay has as its target Scribble PDZ1 E814G (human, UniProt Q14160 728-815, E814G). The experiment in a line: ITC.

Like-named read-outs stand apart in the source and are kept apart here. Peptide text beside a SMILES is read from it.

Chain of Scrib PDZ1 WT (728–815) (Q14160 728-815): as the sequence (Q14160 728-815 Q808H) above, with H81Q counted along it
Chain of Scribble PDZ1 H793A (human) (Q14160 728-815 H793A): as the sequence (Q14160 728-815 Q808H) above, with H66A, H81Q counted along it
Chain of Scribble PDZ1 E814G (Q14160 728-815 E814G): as the sequence (Q14160 728-815 Q808H) above, with H81Q, E87G counted along it

In the case of `CC(C)C[C@H](NC(=O)[C@@H](N)CCCNC(=N)N)C(=O)N[C@@H](CCC(N)=O)C(=O)N[C@@H](CO)C(=O)N[C@@H](CCC(=O)O)C(=O)N[C@H](C(=O)N[C@@H](CO)C(=O)N[C@H](C(=O)O)C(C)C)[C@@H](C)O` [Vangl2] (H-RLQSETSV-OH), the Kd at Scrib PDZ1 Q808H worked out at 10.4 ± 0.27 µM; on Scrib PDZ3 R1044Q it was 20.9 ± 4.67 µM; at Scrib PDZ1 WT (728–815), 24.5 ± 3.9 µM; at Scrib PDZ2 WT (860–950), 45.1 ± 4.92 µM; in [1], 40.2 ± 3.92 µM.

Turning to APC C-terminal peptide, the Kd in [2] came out at 6.06 µM; in assay [3], 30.6 µM; in assay [4], 27.4 µM.

For beta-PIX C-terminal peptide, the Kd in assay [5] is 10.4 µM; in [2], 3.11 µM; in [3], 189 µM; in [6] it was 62.8 µM; in [4], 14.1 µM.

Turning to RSWFETWV [superpeptide (synthetic pan-PDZ binding peptide)], the Kd amounted to 2.73 µM in the assay with Scribble PDZ1 Q808H; 7.8 µM in the assay with Scribble PDZ2 R896A; 2.18 µM with Scribble PDZ1 H793A; 7.22 µM in the assay with Scribble PDZ3 R1044Q; 9.75 µM in the assay with Scribble PDZ3 P1043L; 27.7 µM with Scribble PDZ2 H928A. Also, the affinity in the assay with Scribble PDZ1 E814G, expressed as Kd, was 2.36 µM.

RLQSETSV [Vangl2 C-terminal PBM peptide (RLQSETSV)]: the Kd with Scribble PDZ2 R896A was 26.7 µM; in the assay with Scribble PDZ1 H793A, 29.9 µM.
